PGC1a acetyl inh = modulators of PGC1a acetylation; U2OS PGC1a acetylation, AlphaScreen anti-acetyl-lysine; with virally co-expressed GCN5 acetyltransferase; inhibition, % at 15.6 µM; hit rate 0.17% among 350,000;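 active means every replicate shows inhibition of at least 40%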
Vif inh = inhibitors of HIV Vif | inhibition, % at 7.49 µM | hit rate 0.35% among 340,000 | HEK293T cells, Vif self-association by quenched fluorescence, imaging, 24 h; in the data active means inhibition above about 50%, passing the limit was not always enough
PglD inh = inhibitors of Campylobacter jejuni PglD acetyltransferase; purified PglD enzyme, DTNB colorimetric CoA detection; inhibition, % at 12.5 µM; hit rate 0.098% among 360,000; in the data active means inhibition above about 16%, passing the limit was not always enough
rRNA inh HTS = inhibitors of bacterial rRNA selective over humanized ribosomes; GFP signal change (wild-type ribosome), % (no concentration beside the values); E. coli WT GFP vs humanized-ribosome RFP mutants, fluorescence, 24 h; active compounds read low; DMSO median 0, no signal -100; AID 720706; hit rate 1.6% among 350,000;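 active means significant combined selectivity score with lowered wild-type GFP, culture density cut under 30%, mutant RFP and density less affected; inactive means any of these conditions unmet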
FGF22 binding = shifts melting point of recombinant human FGF22; activity (Tm shift, normalised), % at 9.99 µM; Q9HCT0; hit rate 1.5% among 340,000; recombinant FGF22 thermal shift, SYPRO orange fluorescence; percent of sucrose octasulfate shift, DMSO zero;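 active means mean Tm shift, scaled 0 neutral to 100 positive control, at about 1.3% or above, every replicate too, limit read from the data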
Target sequence (Q9HCT0 whole entry, looked up): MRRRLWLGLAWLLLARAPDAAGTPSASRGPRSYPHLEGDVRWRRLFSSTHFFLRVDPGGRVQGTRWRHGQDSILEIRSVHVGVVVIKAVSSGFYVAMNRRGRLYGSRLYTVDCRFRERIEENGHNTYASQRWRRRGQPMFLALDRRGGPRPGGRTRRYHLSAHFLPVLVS
Cneo AK release = Cryptococcus neoformans lysis via adenylate kinase release | lysis activity, % at 15 µM | hit rate 0.2% among 360,000 | C. neoformans lysis, adenylate kinase release luminescence, 4 h; normalised: neutral wells 0, clomiphene wells 100;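 active means mean lysis activity across replicates of at least 80%, whatever share of replicates individually reach that level; inactive means mean lysis activity below 80%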
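Test system: log-phase Cryptococcus neoformans yeast cells; Quantity: yeast cell density of 5 × 10^6 cells/mL; Buffer or medium: YPD; Doses: single compound concentration per well; Timing: 4 h at 37 °C static, read 1 h later; Measured by: AK luminescence; Read-out basis: lysis from increased AK signal; Control set: Clomiphene as positive control.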
A number is an active result; – = inactive; ? = inconclusive; · = not tested or not shown. A selection: hits, their analogues and other compounds. The true share with any hit is near 2.9%.

SMILES	PGC1a acetyl inh	Vif inh	PglD inh	rRNA inh HTS	FGF22 binding	Cneo AK release
COc1ccc(CCC(=O)O)c(C(CC(=O)O)C(=O)O)c1OS(=O)(=O)c1ccc(C)cc1 (stereo not given)	–	–	–	–	1.6	–
CC(OC(=O)Cn1[nH]c(=O)c2ccccc2c1=O)C(=O)Nc1ccc(F)cc1Cl (stereo not given)	–	–	–	–	–	–
COc1ccc(Nc2nc(N)nc(CSC(=S)N3CCCCC3)n2)cc1	–	–	–	–	·	–
Cc1c(C(=O)C(C)C)n(C)c2ccccc12	–	59.1	–	·	·	–
O=C(C[C@@H]1C=C[C@@H](NC(=O)NC2CCCCC2)[C@H](CO)O1)NCc1ccccc1	–	·	–	–	–	–
O=C(CC(=O)c1ccccn1)c1ccccc1	·	–	·	–	–	·
COC(=O)c1c(C)[nH]c(C(=O)OCC(=O)c2ccc(C)s2)c1C	–	–	–	-20	–	–
O=Nc1c(O)c2ccccc2c2ccccc12	45	–	–	–	–	–
COc1ccc(C(CNC(=O)c2ccc(Cl)c(S(=O)(=O)N3CCCC3)c2)N2CCCC2)cc1 (stereo not given)	–	–	–	–	–	–
O=C(O)c1cc([N+](=O)[O-])ccc1NCCc1ccccc1	–	–	·	-42	–	·
CCOC(=O)C1CCN(C(=S)Nc2ccccc2)CC1	–	–	·	–	–	·
O=C(NNC(=S)NC(=O)c1ccccc1)c1cccnc1	·	–	–	–	–	–
CC1Oc2ccccc2N(CC(=O)Nc2ccc3c(c2)OCO3)C1=O (stereo not given)	–	–	–	·	·	–
O=C(Nc1cccc(Cl)c1N1CCCC1)c1ccc([N+](=O)[O-])o1	–	–	–	–	–	–
O=C(CN1CCOCC1)N[C@H]1CC[C@@H](CCNS(=O)(=O)c2ccccc2F)O[C@@H]1CO	–	·	·	–	·	·
COc1ccccc1NC(=O)N[C@H]1CC[C@@H](CCn2cc(-c3ccccc3OC)nn2)O[C@@H]1CO	–	·	–	–	–	99.1
CC(=O)N(C)C[C@H]1Oc2cc(-c3cccnc3)ccc2S(=O)(=O)N([C@H](C)CO)C[C@H]1C	–	·	–	–	–	–
COCCNC(=O)C[C@@H]1C[C@H]2c3cc(NC(=O)C4CCC4)ccc3O[C@H]2[C@@H](CO)O1	–	·	–	–	–	84
COc1ccccc1/C=C1\SC(=S)N(CCC(=O)NCCCn2ccnc2)C1=O	–	?	–	-23.9	–	–
COc1ccc(C2CC3(O)CC(C#N)(C(=O)N3)C2(C#N)C#N)cc1 (stereo not given)	·	–	·	–	–	·
CN(C)S(=O)(=O)c1cccc(NC(=O)COC(=O)/C=C/c2ccc3c(c2)OCO3)c1	–	–	–	-27	–	–
Cc1nn(C)c(Cl)c1CN1CCC(CO)(CCOc2ccccc2)CC1	–	–	–	–	44	–
COc1ccc(S(=O)(=O)Nc2ccc3c(c2)C(=O)N([C@@H](C)CO)C[C@@H](C)[C@H](CN(C)S(=O)(=O)c2cccs2)OCCCC[C@@H](C)O3)cc1	–	·	–	–	–	–
Cn1nnnc1Sc1ncnc2scc(-c3ccc(F)cc3)c12	–	52	–	·	·	–
C[C@H](CO)N1C[C@H](C)[C@H](CN(C)S(=O)(=O)c2cccs2)OCCCC[C@H](C)Oc2ccc(NC(=O)c3ccncc3)cc2C1=O	–	·	–	–	–	–
SMILES	PGC1a acetyl inh	Vif inh	PglD inh	rRNA inh HTS	FGF22 binding	Cneo AK release
C/C(=N\NC(=O)COc1ccccc1-c1ccccc1)c1ccccn1	–	–	–	-49	–	–
O=C(/C=C/c1ccc(N2CCCCC2)c([N+](=O)[O-])c1)c1ccc(O)cc1	–	–	–	–	43.1	–
CC(=O)N(C)C[C@@H]1Oc2ncc(-c3ccccc3C)cc2C(=O)N([C@H](C)CO)C[C@H]1C	–	·	–	–	–	–
CCOC(=O)NC(=O)COC(=O)CCCSc1nc2ccccc2s1	–	?	·	-27	–	·
CCN1CCN(c2c(Cl)cccc2NC(=O)c2ccc([N+](=O)[O-])o2)CC1	·	–	–	-17	–	–
Cc1csc(SCC(=O)Nc2nc(-c3ccccc3)cs2)n1	–	·	–	·	·	–
O=S(=O)(N[C@@H]1CC[C@H](CCNS(=O)(=O)c2ccccc2Cl)O[C@@H]1CO)c1ccccc1	–	·	–	–	–	–
COc1ccc(CNC(=O)C/C(C)=N/NC(=O)COc2ccc(C)cc2Br)cc1	·	–	·	–	43	·

Screening data as filed in PubChem.
